UCH37 inh: blocks the human deubiquitinase UCH37 | Q9Y5K5 | purified proteasome/UCH37, Ub-AMC cleavage fluorescence | inhibition, % (concentration not given with the values) | 0.33% of 330,000 active | AID 588478;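 active = mean inhibition over replicate wells above about 20%, limit read from the data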
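Material: Human UCH37 enzyme supplied as purified proteasome complex | Schedule: 30 min compound-proteasome preincubation then 25 min substrate reaction, room temperature | Detection: AMC fluorescence from Ub-AMC cleavage, excitation 355 nm, emission 460 nm | Benchmarks: Wells without proteasome as full block, compound-free enzyme plus substrate as uninhibited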
pPAFAH FP inh: inhibitors of human plasma PAF acetylhydrolase (pPAFAH); recombinant pPAFAH, FP-rhodamine probe fluorescence polarization; 1.5% of 330,000 active; inhibition, % at 3.39 µM; Q13093;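 active = inhibition above the mean inhibition across the screen plus 3 SD, cut at about 25% in these data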;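 also: inhibitors block binding of the rhodamine activity-based probe so polarization drops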
PAFAH2 FP inh: PAFAH2 (human) inhibition; Q99487; recombinant PAFAH2, FP-rhodamine activity probe, fluorescence polarization; inhibition, % at 3.39 µM; 0.99% of 340,000 active; AID 492956;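 active = inhibition above the mean over all tested compounds plus 3 SD, cut at about 30% in these data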;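 also: inhibitors block probe labeling of enzyme so polarization drops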
PAFAH1B2 FP inh: inhibitors of human PAFAH1B2 | AID 492953 | P68402 | inhibition, % at 3.39 µM | recombinant PAFAH1B2, FP-rhodamine activity probe, fluorescence polarization | 1.2% of 340,000 active;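 active = inhibition above the mean of all tested compounds plus 3 SD, cut at about 24% in these data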
Target sequence (P68402 whole entry, looked up): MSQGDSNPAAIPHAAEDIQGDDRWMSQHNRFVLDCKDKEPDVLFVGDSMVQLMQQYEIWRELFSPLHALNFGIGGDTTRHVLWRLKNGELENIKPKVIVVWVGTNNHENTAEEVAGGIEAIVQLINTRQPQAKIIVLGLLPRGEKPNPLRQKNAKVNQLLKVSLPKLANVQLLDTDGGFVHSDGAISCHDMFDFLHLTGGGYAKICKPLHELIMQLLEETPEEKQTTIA
GRIN3A LBD mod: NR3A (human) ligand-binding domain modulation; NR3A LBD differential scanning fluorimetry, Tm shift; 0% = protein alone, 100% = glycine-bound protein; Tm shift relative to glycine control, % at 25 µM; 2.5% of 340,000 active; AID 1259313;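 active = melting temperature shift of at least 10% of the positive control shift, at one fixed dose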
PAFAH1B3 inh: inhibitors of human PAFAH1B3; Q15102; recombinant PAFAH1B3, FP-rhodamine probe, fluorescence polarization; inhibition, % at 3.39 µM; 0.28% of 340,000 active;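 active = inhibition above the screen-wide average of all tested compounds plus 3 SD, cut at about 25% in these data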
Target sequence (Q15102 whole entry, looked up): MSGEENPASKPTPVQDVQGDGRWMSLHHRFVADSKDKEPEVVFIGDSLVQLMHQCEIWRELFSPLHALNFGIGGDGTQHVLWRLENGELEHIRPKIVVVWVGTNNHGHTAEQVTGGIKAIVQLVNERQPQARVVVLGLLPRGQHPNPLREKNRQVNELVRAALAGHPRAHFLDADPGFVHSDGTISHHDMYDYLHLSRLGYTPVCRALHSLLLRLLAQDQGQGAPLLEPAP
PAFAH2 FP conf: confirmation of human PAFAH2 inhibitors | shares compounds with PAFAH2 FP inh | recombinant PAFAH2, FP-rhodamine activity probe, fluorescence polarization | inhibition, % at 3.39 µM | 65% of 2,300 active;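 active = mean inhibition over three repeats above a set limit taken from the earlier primary screen, cut at about 30% in these data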;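 also: inhibitor blocks binding of rhodamine activity probe so polarization falls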
Numbers stand for hits; - = inactive; . = no result given. Shown are actives, neighbours in structure and some others; about 4.8% of the full set was active somewhere.

SMILES	UCH37 inh	pPAFAH FP inh	PAFAH2 FP inh	PAFAH1B2 FP inh	GRIN3A LBD mod	PAFAH1B3 inh	PAFAH2 FP conf
CC(=NNC(=O)c1nnn(-c2nonc2N)c1CSc1ccc(Cl)cc1)c1cccnc1	-	.	.	.	.	.	.
O=C(COC(=O)c1ccccc1)NC1CCCC1	-	-	73.3	-	-	-	57.7
CN(C(=O)c1ccccc1C(=O)OCC(=O)Nc1ccccc1)c1ccccc1	-	-	78	-	-	-	77
O=C1CSC(c2ccc([N+](=O)[O-])cc2)N1CCN1CCCCC1 (centres undefined)	-	-	-	-	-	-	.
Cc1cc(C)cc(NC(=O)CCC(=O)N2CCSc3ccccc32)c1	-	-	-	-	-	-	.
O=c1oc2cc(O)c(Cl)cc2c2ccccc12	-	-	-	-	-	-	.
Cc1ccc2oc(-c3cccc(NC(=O)Cn4cnc5c(=O)n(C)c(=O)n(C)c54)c3)nc2c1	-	-	.	.	.	.	.
COc1cc2c(cc1NC(=O)COC(=O)c1ccccc1)oc1ccccc12	-	-	.	.	.	.	.
O=C(COC(=O)c1ccco1)Nc1ccc([N+](=O)[O-])cc1Cl	-	-	41	-	-	-	-
CSC(=S)NN=Cc1c[nH]c2ccccc12	-	.	.	.	.	.	.
CCOc1ccccc1C(=O)OCC(=O)Nc1ccc(N2CCCCC2)cc1	-	-	36.2	-	-	-	-
COc1cc(/C=C/C(=O)OCC(=O)NC(C)c2ccccc2)cc(OC)c1OC (centres undefined)	-	-	31	-	-	-	-
NC(=NOC(=O)c1ccc(Cl)cc1)c1ncc([N+](=O)[O-])s1	-	.	.	.	.	.	.
Cc1cc(NN=Cc2c(O)ccc3ccccc23)nc(-c2ccccc2O)n1	-	.	.	.	.	.	.
CC1CCc2cc(F)ccc2N1S(=O)(=O)c1ccc(F)cc1 (centres undefined)	-	-	-	-	-	-	.
COc1ccc(C2NC(=O)N(CCCC(=O)O)C(C)=C2C(=O)OCc2ccccc2)cc1 (centres undefined)	-	-	.	.	.	.	.
O=C(COC(=O)c1cccs1)Nc1cccc(S(=O)(=O)NC2=NCCCCC2)c1	-	-	48.4	-	-	-	36.2
O=C(COC(=O)c1ccccc1SCC(=O)N1CCCC1)NC1CCCCC1	-	-	82.5	-	-	-	73.3
CCCCNC(=O)c1onc(CSc2ccccc2CC)c1C(=O)O	.	-	58	-	-	-	44
COc1ccc(-c2nn[nH]n2)cc1OC	-	-	-	-	-	-	.
CCCCc1n[nH]c2c1C(=NOCC)CC(C)(C)C2	-	.	.	.	.	.	.
CC(=NNC(=O)C(N)=O)c1ccc2c(c1)OCCO2	-	.	.	.	.	.	.
COc1ccc([C@@H]2CC=C(C(=O)O)[C@H](c3ccc(C)cc3)N2S(=O)(=O)c2ccc(C)cc2)cc1OC	-	-	-	-	-	-	.
O=C(COC(=O)c1ccccc1OC(F)F)Nc1ccc(N2CCCCC2)cc1	-	-	41.7	-	-	-	37.0
CC(=NNC(=O)c1ccccn1)C12CC3CC(CC(C3)C1)C2	-	.	.	.	.	.	.
SMILES	UCH37 inh	pPAFAH FP inh	PAFAH2 FP inh	PAFAH1B2 FP inh	GRIN3A LBD mod	PAFAH1B3 inh	PAFAH2 FP conf
C/C(=N\OC(=O)c1ccc(C)cc1)c1sc(C)nc1C	.	-	54.8	-	-	-	43.1
Cc1ccc(NC(=O)Cc2nc(COC(=O)Cc3cccc(C(F)(F)F)c3)cs2)cc1	-	.	47.2	-	-	-	-
O=C(COC(=O)C1CC2C=CC1C2)Nc1cccc(S(=O)(=O)N2CCCCC2)c1 (centres undefined)	-	-	53.4	-	-	-	41.1
O=C1c2ccc([N+](=O)[O-])cc2NC(c2ccco2)N1N=Cc1ccco1 (centres undefined)	-	.	.	.	.	.	.
CC1(C)CC(=O)CC(=NNC(=O)CCCOc2ccc(Cl)cc2Cl)C1	-	.	.	.	.	.	.
CC(=O)c1ccc(NC(=O)CN2C(=O)/C(=C/C(C)=C/c3ccccc3)SC2=S)cc1	-	.	-	-	-	-	.
O=C(O)CSc1ncnc2scc(-c3ccccc3)c12	-	-	-	-	-	-	.
Cc1ccc(S(=O)(=O)N(C)c2ccc(OC(=O)c3cccs3)cc2)cc1C	-	-	33.5	-	-	-	-
COc1ccc(C(=O)N/N=C/c2cc3ccccc3[nH]c2=S)cc1	.	-	43	-	-	-	-
O=C(O)c1cccc(N/N=C/C2=C(Cl)c3cc(Cl)ccc3SC2)c1	.	.	36	-	-	-	-
